Sampled rows, rich in hits. Any-hit rate of the full collection: about 5.9%.
Pyk2 oligo antag: antagonists of Pyk2 self-association, primary screen, Q293 cells, FERM NanoBiT luminescence, HTS; Protein-tyrosine kinase 2-beta (Homo sapiens), Q14289; stronger effect = lower value; z-score (the deposit names both 25 µM and 10 µM); hit rate 0.83% among 99,000; AID 1347419, 2020;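 active = Z-score of -3 or lower, scaled per plate to the spread of control and sample wells; inactive = z-score above -3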;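 also: negative z-score means lost luminescence so less FERM oligomerization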
Cav3 T inh: Cav3.2 calcium influx blockers – cell-based, Fluo-4 calcium fluorescence, FDSS, MLSMR library, primary screen. Cav3.2-expressing cells; stronger effect = lower value. B-score at 10 µM. hit rate 4% among 100,000. AID 449739, 2010;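 active = single-dose well whose peak fluorescence ratio is a statistical outlier from its plate by either plate-standardised score or position-corrected B-score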
Phagocytosis inh: inhibitors of macrophage phagocytosis, primary screen, imaging, J774A.1 cells, IgG beads; J774A.1 macrophage IgG-bead phagocytosis; inhibition, % at 5 µM; hit rate 0.07% among 110,000;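 active = inhibition above the mean of the plate negative controls plus 5 SD, cut at about 13% in these data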;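 also: phagocytic index as fraction of beads internalized from green versus red external bead signal; plate controls were DMSO negative control for no effect and cytochalasin-D positive control for full effect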
Rev-RRE block: HIV-1 Rev-RRE binding inhibitors, primary screen, biochemical, FRET, protein-RNA interaction; P05866; Rev peptide-RRE RNA binding; inhibition, % at 8 µM; hit rate 0.79% among 97,000; AID 704, 2007;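 active = inhibition above the screen-wide mean plus 3 SD, cut at about 35% in these data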;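 also: 0% = median DMSO wells and 100% = median Neomycin B control wells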
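Assay system: Rev peptide and RRE RNA, both fluorescently labelled; times: 5 min preincubation and 15 min binding, 25 °C; detection: FRET, ex 480 nm, em 540 and 671 nm; read-out basis: % inhibition from 671/540 nm acceptor-to-donor ratio, scaled between controls; benchmarks: DMSO low control, neomycin B high control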
hDAT+cocaine: changed hDAT dopamine uptake under cocaine IC80, either direction, primary screen, cocaine antagonist project, cell-based, LLC-PK1 hDAT, [14C]-dopamine uptake, MLSMR | Sodium-dependent dopamine transporter (Homo sapiens), Q01959 | LLC-PK1 hDAT cells, [14C]-dopamine uptake with cocaine IC80; actives deviate in either direction | B-score at 10 µM | hit rate 1.3% among 110,000 | AID 449768, 2010;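 active = Z score or B-score, a plate-position-corrected score, falls beyond the plate's 99.7% confidence bounds, in either direction; inactive = both scores lie inside the 99.7% bounds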;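 also: scored against the spread of the other compound wells on the same plate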
Measles CPE: compounds protecting cells from measles virus cytopathic effect, primary screen, measles RdRp inhibitor project, single point, MLSMR library, absorbance; Measles virus-infected cells, CPE protection; protection (pct of control), % at 4 µM; hit rate 1.5% among 140,000; AID 841, 2007; in the data active = protection mostly above about 24%, no sharp cut-off; inactive = mostly below about 26%
* marks the source's active call; other numbers are inactive results; / = no result given.

SMILES | Pyk2 oligo antag | Cav3 T inh | Phagocytosis inh | Rev-RRE block | hDAT+cocaine | Measles CPE
Cc1cc(C(F)(F)F)c(C#N)c(=O)[nH]1 | 1.1 | 0.49 | / | 5 | 0.16 | 3
COc1cc(OC)c(OC)cc1/C=C/C(=O)c1ccc(NS(=O)(=O)c2ccc(C)cc2)cc1 | / | / | -4 | / | / | 3
O=C(O)C1=C[C@H](c2ccc(F)cc2)C[C@H](OCc2ccc(CO)cc2)O1 | / | 0.079 | / | / | 0.73 | /
CCOc1ccc(C2=Nn3c(nnc3-c3ccccc3OC)SC2)cc1 | -2.1 | -5.3* | / | 6 | 0.25 | 4
Cc1ccc(-c2nc(CSCC(=O)N3CCN(c4ccccn4)CC3)c(C)o2)cc1 | / | -5* | / | 6 | 1.7 | 5
Cc1ccc(N(CC(=O)NCc2ccco2)S(=O)(=O)c2ccccc2)cc1 | -1.2 | 1.2 | 2 | 3 | 0.077 | 3
CCCn1c(SCC(=O)Nc2nc(C)c(C(=O)OC)s2)nnc1C(C)C | 0.65 | -0.056 | 0 | 2 | 1.1 | 31*
CC(=O)N(Cc1ccco1)C1(C(=O)NC2CCCCC2)CCCCC1 | -0.6 | -0.2 | 1 | 0 | -1.1 | 17
Cc1ccc(OCC(=O)N2N=C(c3cccnc3)CC2(O)C(F)(F)F)cc1C (stereo not given) | / | / | -7 | / | / | 22
CCOC(=O)C1CCC(CN(Cc2ccccc2)S(=O)(=O)c2ccc([N+](=O)[O-])cc2)CC1 (stereo not given) | / | / | / | / | / | 4
OC(Cc1nc2ccccc2[nH]1)c1ccccc1Cl (stereo not given) | 0.75 | 0.28 | / | 2 | -1 | 51*
COc1ccc(NCc2nnc(SCC(=O)NCc3ccco3)n2-c2ccccc2OC)cc1 | 1.1 | 0.94 | / | -1 | 1.9 | 15
O=C(CCNc1ccc(Cl)c(C(F)(F)F)c1)c1ccco1 | 0.97 | -5.1* | 10 | 13 | 0.31 | 22
Cc1[nH]c2ccccc2c1C(=O)CSc1ccccc1 | / | / | -8 | / | / | 22
CC(=O)Nc1cc2c(cc1C(=O)c1ccc(C)cc1)OCCO2 | -0.13 | -5.2* | -2 | 7 | -0.36 | 6
O=C(c1ccco1)N1CCN(C(=O)c2ccccc2Oc2ccccc2)CC1 | -0.03 | -5* | / | 3 | -1.2 | 13
COc1ccc(O[C@H]2C=C[C@@H](c3ccccc3)O[C@@H]2CO/N=C(\C)CCN2CCCCc3nc(C)c(C)cc32)cc1 | / | / | / | / | / | 23*
CCc1nnc(NC(=O)CSc2nnc(Cc3ccccc3)n2-c2ccccc2)s1 | -0.94 | -4.5* | 0 | 7 | 1 | 13
O=c1oc2ccccc2cc1-c1nnc(NCc2ccco2)s1 | 0.99 | 0.51 | 0 | 44* | -0.72 | 0
Nc1ccc2c(c1)C(=O)C(=O)c1ccccc1-2 | -4.1* | 0.061 | 1 | 4 | -3.2* | 0
Cc1ccc(NC(=S)NN(C)c2cc(C)nc(C)n2)cc1 | 0.15 | / | 0 | / | / | 14
Cc1nc2ccccc2n1CC(=O)NCc1ccccc1 | 2.1 | -0.0075 | -1 | 8 | 0.074 | 7
CC(C)(C)NC(=O)CSc1nc2ccc(NC(=O)CSc3nnnn3Cc3ccccc3)cc2s1 | -1.6 | -0.47 | 0 | 8 | -0.59 | 44*
Cc1ccc(N(CC(=O)N/N=C/c2cc(C)n(-c3ccccc3C)c2C)S(C)(=O)=O)cc1 | / | / | 0 | / | / | 14
O=C(N/N=C/c1ccc(OC(=O)c2ccccc2)c([N+](=O)[O-])c1)c1ccc(O)cc1 | / | / | -6 | / | / | 4
O=c1c2cc(F)ccc2[nH]c(=S)n1CCCN1CCOCC1 | 0.6 | 0.98 | -1 | -2 | -0.027 | 24
O=Cc1cn(CC(=O)N2CCCCC2)c2ccccc12 | / | / | -4 | / | / | 4
Cc1nn(Cc2cccc(C(=O)N3CCCC(C)C3)c2)c(C)c1[N+](=O)[O-] (stereo not given) | / | / | 2 | / | / | 4
CC(C)(C)NS(=O)(=O)c1ccc(CCC(=O)Nc2cc(Cl)ccc2Oc2ccccc2)cc1 | -0.67 | -5.3* | 0 | 8 | -0.46 | 2

Compound activity from PubChem.
